Measured values: ChEMBL document CHEMBL1629436, “Synthesis and biological evaluation of new camptothecin derivatives obtained by modification of position 20” (Bioorg Med Chem, 2010)
Activity calls are given as the source filed them.

Experiments:
HeLa = assay: Cytotoxicity against human HeLa cells after 72 hrs by trypan blue assay; type: functional, cell-based
Method in brief: (§1)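 A-431, HeLa and HL-60 cells at 4×10^4 per well, incubated 24 h. HeLa and A-431 then received fresh medium. Graded compound concentrations were added for a further 72 h at 37 °C, 5% CO2. Viability was counted by Trypan blue exclusion. IC50 is the concentration giving 50% reduction in cell number versus control: ≥3 independent experiments, triplicate samples, mean ± SD.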

yA3 [1] = assay: Cytotoxicity against mouse yA3 cells after 24 to 96 hrs by MTS assay; type: functional, cell-based
Method in brief: (§2)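 Mouse transgenic lines plated at 10^3 cells/well and left 24 h to attach. Drugs diluted in medium were added for 24 or 96 h. CellTiter 96 AQueous One (MTS) reagent was then added for 1 h at 37 °C, with absorbance read at 490 nm. Each condition was run in quintuplicate, and cytotoxicity was expressed as percent of controls.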

Mus musculus [2] = organism: Mus musculus; assay: Cytotoxicity against mouse betaD10 cells after 24 to 96 hrs by MTS assay; type: functional, cell-based; method in brief: as §2
A2C12 [3] = assay: Cytotoxicity against mouse A2C12 cells after 24 to 96 hrs by MTS assay; type: functional, cell-based; method in brief: as §2
[4] = target: DNA topoisomerase 2-alpha (Homo sapiens) (UniProt P11388); assay: Inhibition of human recombinant topoisomerase 2alpha-mediated relaxation of supercoiled pBR322 at up to 100 uM after 60 mins using ethidium bromide staining by agarose gel electrophoresis
DNA topoisomerase 2-alpha (Homo sapiens), sequence (P11388 whole entry): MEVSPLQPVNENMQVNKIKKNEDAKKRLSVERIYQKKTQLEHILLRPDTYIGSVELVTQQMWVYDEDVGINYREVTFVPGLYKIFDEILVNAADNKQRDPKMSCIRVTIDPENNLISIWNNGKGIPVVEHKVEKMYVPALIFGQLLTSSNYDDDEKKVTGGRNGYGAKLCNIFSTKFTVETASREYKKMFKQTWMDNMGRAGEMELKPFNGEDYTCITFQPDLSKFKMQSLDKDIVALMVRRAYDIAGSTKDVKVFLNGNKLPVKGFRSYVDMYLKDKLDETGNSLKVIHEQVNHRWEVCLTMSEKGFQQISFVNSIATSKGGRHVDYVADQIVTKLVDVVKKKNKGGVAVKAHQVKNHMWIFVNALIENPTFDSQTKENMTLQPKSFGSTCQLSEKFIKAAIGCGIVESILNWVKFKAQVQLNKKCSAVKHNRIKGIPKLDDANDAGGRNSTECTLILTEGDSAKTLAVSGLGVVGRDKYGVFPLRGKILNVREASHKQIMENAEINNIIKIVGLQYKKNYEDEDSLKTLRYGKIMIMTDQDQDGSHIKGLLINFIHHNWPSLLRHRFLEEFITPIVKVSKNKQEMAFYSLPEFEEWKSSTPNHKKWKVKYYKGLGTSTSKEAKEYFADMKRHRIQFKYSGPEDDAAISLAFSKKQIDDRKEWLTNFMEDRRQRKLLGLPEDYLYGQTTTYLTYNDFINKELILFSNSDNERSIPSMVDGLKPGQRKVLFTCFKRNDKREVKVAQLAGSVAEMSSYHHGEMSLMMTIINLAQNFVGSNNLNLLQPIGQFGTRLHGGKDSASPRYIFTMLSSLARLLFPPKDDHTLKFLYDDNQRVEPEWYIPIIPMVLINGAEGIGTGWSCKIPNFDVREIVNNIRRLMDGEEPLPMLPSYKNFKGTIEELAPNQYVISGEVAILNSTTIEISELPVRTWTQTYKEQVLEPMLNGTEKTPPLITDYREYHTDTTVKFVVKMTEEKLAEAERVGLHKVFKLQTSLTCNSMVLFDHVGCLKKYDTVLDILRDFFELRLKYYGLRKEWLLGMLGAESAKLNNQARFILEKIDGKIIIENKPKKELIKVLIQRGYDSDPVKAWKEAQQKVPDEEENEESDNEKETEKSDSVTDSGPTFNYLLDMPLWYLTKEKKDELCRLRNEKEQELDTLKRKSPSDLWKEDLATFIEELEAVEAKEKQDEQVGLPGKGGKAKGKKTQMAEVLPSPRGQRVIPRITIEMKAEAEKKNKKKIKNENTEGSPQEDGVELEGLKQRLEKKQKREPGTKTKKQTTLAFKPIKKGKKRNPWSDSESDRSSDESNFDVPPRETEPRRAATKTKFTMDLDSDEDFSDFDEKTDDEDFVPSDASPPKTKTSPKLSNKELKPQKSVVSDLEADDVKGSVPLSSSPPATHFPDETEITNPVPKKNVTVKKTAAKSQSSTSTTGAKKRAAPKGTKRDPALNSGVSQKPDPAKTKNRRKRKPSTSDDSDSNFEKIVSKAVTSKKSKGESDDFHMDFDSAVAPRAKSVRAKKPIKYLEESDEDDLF
Method in brief: (§3)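 Supercoiled pBR322 (0.25 µg) with 1 U human recombinant topoisomerase IIα and test compound, 60 min at 37 °C in 20 µl reaction buffer. Stopped with SDS/bromophenol blue/glycerol plus 50 µg/mL proteinase K, 30 min at 37 °C. Separated on 1% agarose at room temperature, ethidium bromide stained (1 µg/mL, TAE), UV-visualized.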

yA7 [5] = assay: Cytotoxicity against mouse yA7 cells after 24 to 96 hrs by MTS assay; type: functional, cell-based; method in brief: as §2
A-431 = assay: Cytotoxicity against human A431 cells after 72 hrs by trypan blue assay; type: functional, cell-based; settings: A-431, 72 h; method in brief: as §1
Nucleic Acid = assay: Binding affinity to salmon testes DNA by linear flow dichroism analysis; type: nucleic-acid assay; settings: Salmonidae
Method in brief: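 Salmon testes DNA (1.9 × 10^-3 M) in ETN buffer (10 mM Tris, 10 mM NaCl, 1 mM EDTA, pH 7). Linear dichroism spectra were recorded at 25 °C over a range of [drug]/[DNA] ratios on a spectropolarimeter converted for LD.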

A2B1 [6] = assay: Cytotoxicity against mouse A2B1 cells after 24 to 96 hrs by MTS assay; type: functional, cell-based; method in brief: as §2
Craf/Cmyc [7] = assay: Cytotoxicity against mouse Craf/Cmyc cells after 24 to 96 hrs by MTS assay; type: functional, cell-based; method in brief: as §2
yD12 [8] = assay: Cytotoxicity against mouse yD12 cells after 24 to 96 hrs by MTS assay; type: functional, cell-based; method in brief: as §2
Bos taurus = organism: Bos taurus; assay: Inhibition of calf thymus topoisomerase 1-mediated relaxation of supercoiled pBR322 at 100 uM after 60 mins using ethidium bromide staining by agarose gel electrophoresis
Method in brief: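 Supercoiled pBR322 (0.25 µg) with 2 U calf thymus topoisomerase I and test compound, 60 min at 37 °C in 20 µl reaction buffer. Stopped with SDS/bromophenol blue/glycerol plus 50 µg/mL proteinase K, 30 min at 37 °C. Run on 1% agarose at room temperature, stained with ethidium bromide 1 µg/mL in TAE, imaged under UV.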

B3 [9] = assay: Cytotoxicity against mouse B3 cells after 24 to 96 hrs by MTS assay; type: functional, cell-based; method in brief: as §2
HL-60 = assay: Cytotoxicity against human HL60 cells after 72 hrs by trypan blue assay; type: functional, cell-based; settings: HL-60, 72 h; method in brief: as §1
Mus musculus [10] = organism: Mus musculus; assay: Cytotoxicity against mouse betaD5 cells after 24 to 96 hrs by MTS assay; type: functional, cell-based; method in brief: as §2
yB8 [11] = assay: Cytotoxicity against mouse yB8 cells after 24 to 96 hrs by MTS assay; type: functional, cell-based; method in brief: as §2
HUVEC = assay: Antiangiogenic activity in HUVEC cocultured with human PaSMC assessed as inhibition of capillary-like network formation up to 200 nM after 72 hrs; type: functional, cell-based
Method in brief: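 Primary HUVEC (passage 5, retrovirally labelled with RFP) and pulmonary artery vSMC (passage 5) co-seeded at 5×10^4 PaSMC plus 10×10^3 HUVEC per well in EGM-2, briefly spun at 200 g, attached 3 h. Compounds were then added at final 2–200 nM, two replicates per concentration. Networks formed over 72 h at 37 °C, 5% CO2, followed by automated imaging and image analysis of tube formation.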

Mus musculus [12] = organism: Mus musculus; assay: Induction apoptosis in mouse betaD5 cells assessed as ROS production at 10 uM/L using DCFH-DA by flow cytometry relative to control; type: functional, cell-based
Method in brief: (§4)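 Transgenic mouse cells exposed to compound at 10 µmol/L. ROS generation was measured by flow cytometry using the probe DCFH-DA.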

A2B1 [13] = assay: Induction apoptosis in mouse A2B1 cells assessed as ROS production at 10 uM/L using DCFH-DA by flow cytometry relative to control; type: functional, cell-based; method in brief: as §4
[14] = target: DNA topoisomerase 2-alpha (Homo sapiens) (UniProt P11388); assay: Inhibition of human recombinant topoisomerase 2alpha-mediated relaxation of supercoiled pBR322 at 100 uM after 60 mins using ethidium bromide staining by agarose gel electrophoresis; method in brief: as §3
A2C12 [15] = assay: Induction apoptosis in mouse A2C12 cells assessed as relative caspase activity at 10 uM/L after 2 hrs by rhodamine 110 fluorescence assay; type: functional, cell-based
Method in brief: (§5)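 Cells were pretreated with compound (10 µmol/L) for 2 h. The cell-permeable caspase substrate (Asp)2-rhodamine 110 (10 µmol/L) was then added for 2 h more. Caspase cleavage releases fluorescent rhodamine 110, and the read-out was mean fluorescence.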

Craf/Cmyc [16] = assay: Induction apoptosis in mouse Craf/Cmyc cells assessed as relative caspase activity at 10 uM/L after 2 hrs by rhodamine 110 fluorescence assay; type: functional; method in brief: as §5
A2B1 [17] = assay: Induction apoptosis in mouse A2B1 cells assessed as relative caspase activity at 10 uM/L after 2 hrs by rhodamine 110 fluorescence assay; type: functional, cell-based; method in brief: as §5
B3 [18] = assay: Induction apoptosis in mouse B3 cells assessed as ROS production at 10 uM/L using DCFH-DA by flow cytometry relative to control; type: functional, cell-based; method in brief: as §4
yD1 [19] = assay: Induction apoptosis in mouse yD1 cells assessed as ROS production at 10 uM/L using DCFH-DA by flow cytometry relative to control; type: functional, cell-based; method in brief: as §4
B3 [20] = assay: Induction apoptosis in mouse B3 cells assessed as relative caspase activity at 10 uM/L after 2 hrs by rhodamine 110 fluorescence assay; type: functional, cell-based; method in brief: as §5
yD12 [21] = assay: Induction apoptosis in mouse yD12 cells assessed as relative caspase activity at 10 uM/L after 2 hrs by rhodamine 110 fluorescence assay; type: functional, cell-based; method in brief: as §5
Mus musculus [22] = organism: Mus musculus; assay: Induction apoptosis in mouse betaD10 cells assessed as relative caspase activity at 10 uM/L after 2 hrs by rhodamine 110 fluorescence assay; type: functional, cell-based; method in brief: as §5
yA3 [23] = assay: Induction apoptosis in mouse yA3 cells assessed as ROS production at 10 uM/L using DCFH-DA by flow cytometry relative to control; type: functional, cell-based; method in brief: as §4
yB8 [24] = assay: Induction apoptosis in mouse yB8 cells assessed as relative caspase activity at 10 uM/L after 2 hrs by rhodamine 110 fluorescence assay; type: functional, cell-based; method in brief: as §5
yD1 [25] = assay: Induction apoptosis in mouse yD1 cells assessed as relative caspase activity at 10 uM/L after 2 hrs by rhodamine 110 fluorescence assay; type: functional, cell-based; method in brief: as §5
yB8 [26] = assay: Induction apoptosis in mouse yB8 cells assessed as ROS production at 10 uM/L using DCFH-DA by flow cytometry relative to control; type: functional, cell-based; method in brief: as §4
yA3 [27] = assay: Induction apoptosis in mouse yA3 cells assessed as relative caspase activity at 10 uM/L after 2 hrs by rhodamine 110 fluorescence assay; type: functional, cell-based; method in brief: as §5
yD12 [28] = assay: Induction apoptosis in mouse yD12 cells assessed as ROS production at 10 uM/L using DCFH-DA by flow cytometry relative to control; type: functional, cell-based; method in brief: as §4
[29] = target: DNA topoisomerase 2-alpha (Homo sapiens) (UniProt P11388); assay: Inhibition of human recombinant topoisomerase 2alpha-mediated relaxation of supercoiled pBR322 after 60 mins using ethidium bromide staining by agarose gel electrophoresis; method in brief: as §3
yA7 [30] = assay: Induction apoptosis in mouse yA7 cells assessed as ROS production at 10 uM/L using DCFH-DA by flow cytometry relative to control; type: functional, cell-based; method in brief: as §4
A2C12 [31] = assay: Induction apoptosis in mouse A2C12 cells assessed as ROS production at 10 uM/L using DCFH-DA by flow cytometry relative to control; type: functional, cell-based; method in brief: as §4
Mus musculus [32] = organism: Mus musculus; assay: Induction apoptosis in mouse betaD5 cells assessed as relative caspase activity at 10 uM/L after 2 hrs by rhodamine 110 fluorescence assay; type: functional, cell-based; method in brief: as §5
Craf/Cmyc [33] = assay: Induction apoptosis in mouse Craf/Cmyc cells assessed as ROS production at 10 uM/L using DCFH-DA by flow cytometry relative to control; type: functional, cell-based; method in brief: as §4
Mus musculus [34] = organism: Mus musculus; assay: Induction apoptosis in mouse betaD10 cells assessed as ROS production at 10 uM/L using DCFH-DA by flow cytometry relative to control; type: functional, cell-based; method in brief: as §4
yA7 [35] = assay: Induction apoptosis in mouse yA7 cells assessed as relative caspase activity at 10 uM/L after 2 hrs by rhodamine 110 fluorescence assay; type: functional, cell-based; method in brief: as §5
[36] = target: DNA topoisomerase 2-alpha (Homo sapiens) (UniProt P11388); assay: Inhibition of human recombinant topoisomerase 2alpha-mediated relaxation of supercoiled pBR322 at 50 uM after 60 mins using ethidium bromide staining by agarose gel electrophoresis; method in brief: as §3

CC[C@@]1(OC(=O)NCCN2C(=O)CCCSSCCCC2=O)C(=O)OCc2c1cc1n(c2=O)Cc2cc3ccccc3nc2-1
1550 nM: IC50 (HL-60)
570 nM: IC50 (HeLa)
inactive: Activity [4] | Activity (Nucleic Acid) | Activity (Bos taurus) | Activity (HUVEC)
1210 nM: IC50 (A-431)
active: Activity (yA3 [1]) | Activity (Mus musculus [2]) | Activity (A2C12 [3]) | Activity (yA7 [5]) | Activity (A2B1 [6]) | Activity (Craf/Cmyc [7]) | Activity (yD12 [8]) | Activity (B3 [9]) | Activity (Mus musculus [10]) | Activity (yB8 [11])

CC[C@@]1(OC(=O)NCCN2C(=O)CCSSCCC2=O)C(=O)OCc2c1cc1n(c2=O)Cc2cc3ccccc3nc2-1
2970 nM: IC50 (A-431)
8100 nM: IC50 (HL-60)
12000 nM: IC50 (HeLa)
inactive: Activity (Mus musculus [12]) | Activity (A2B1 [13]) | Activity (A2C12 [15]) | Activity (Craf/Cmyc [16]) | Activity (A2B1 [17]) | Activity (B3 [18]) | Activity (yD1 [19]) | Activity (B3 [20]) | Activity (yD12 [21]) | Activity (Mus musculus [22]) | Activity (yA3 [23]) | Activity (Nucleic Acid) | Activity (yB8 [24]) | Activity (yD1 [25]) | Activity (yB8 [26]) | Activity (Bos taurus) | Activity (yA3 [27]) | Activity (yD12 [28]) | Activity (yA7 [30]) | Activity (A2C12 [31]) | Activity (Mus musculus [32]) | Activity (Craf/Cmyc [33]) | Activity (Mus musculus [34]) | Activity (HUVEC) | Activity (yA7 [35])
active: Activity [14] | Activity (yA3 [1]) | Activity (Mus musculus [2]) | Activity (A2C12 [3]) | Activity (yA7 [5]) | Activity (A2B1 [6]) | Activity (Craf/Cmyc [7]) | Activity (yD12 [8]) | Activity (B3 [9]) | Activity [29] Dose-dependent effect | Activity (Mus musculus [10]) | Activity (yB8 [11])

CC[C@@]1(OC(=O)NCCNC(=O)CCSSCCC(=O)NCCNC(=O)O[C@]2(CC)C(=O)OCc3c2cc2n(c3=O)Cc3cc4ccccc4nc3-2)C(=O)OCc2c1cc1n(c2=O)Cc2cc3ccccc3nc2-1
inactive: Activity (Nucleic Acid) | Activity (Bos taurus)
920 nM: IC50 (HL-60)
active: Activity (yA3 [1]) | Activity (Mus musculus [2]) | Activity (A2C12 [3]) | Activity (yA7 [5]) | Activity (A2B1 [6]) | Activity (Craf/Cmyc [7]) | Activity (yD12 [8]) | Activity (B3 [9]) | Activity [29] Dose-dependent effect | inhibition [36] | Activity (Mus musculus [10]) | Activity (yB8 [11])
150 nM: IC50 (A-431)
700 nM: IC50 (HeLa)

CC[C@@]1(OC(=O)NCCN2C(=O)CSSCC2=O)C(=O)OCc2c1cc1n(c2=O)Cc2cc3ccccc3nc2-1
inactive: Activity [4] | Activity (Nucleic Acid)
